From PubChem
E-sel inducer: E-selectin induction in HUVECs, primary screen, imaging, HUVEC, immunofluorescence imaging, single point. P16581. normalized: neutral wells 0, TNF-alpha wells 100. activation, % at 7.58 µM. actives 0.37% (n = 260,000). AID 686992, 2013;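 active means mean E-selectin-positive cell signal at least 10% of the positive control, reached in at least 60% of replicates, without over 20% cell loss; inconclusive means no rule given, readout overlaps actives, possibly toxicity-flagged; inactive means the rest, including those meeting only one limit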
Target sequence (P16581 whole entry, looked up): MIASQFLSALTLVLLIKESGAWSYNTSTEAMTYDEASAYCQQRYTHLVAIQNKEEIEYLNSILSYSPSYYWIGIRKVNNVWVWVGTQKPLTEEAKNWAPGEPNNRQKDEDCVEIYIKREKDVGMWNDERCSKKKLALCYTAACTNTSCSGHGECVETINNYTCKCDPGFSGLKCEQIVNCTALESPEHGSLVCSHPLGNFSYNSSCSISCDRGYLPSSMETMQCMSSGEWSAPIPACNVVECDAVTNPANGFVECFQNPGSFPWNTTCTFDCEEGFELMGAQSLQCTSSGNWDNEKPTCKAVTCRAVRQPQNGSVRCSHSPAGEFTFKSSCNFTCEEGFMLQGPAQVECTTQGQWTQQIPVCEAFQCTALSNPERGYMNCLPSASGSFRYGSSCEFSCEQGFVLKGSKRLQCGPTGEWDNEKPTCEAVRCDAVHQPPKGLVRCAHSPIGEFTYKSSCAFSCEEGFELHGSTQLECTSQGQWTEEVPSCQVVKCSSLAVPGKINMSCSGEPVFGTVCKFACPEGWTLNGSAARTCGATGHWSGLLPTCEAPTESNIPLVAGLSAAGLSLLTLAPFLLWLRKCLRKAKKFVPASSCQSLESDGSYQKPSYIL
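assay system = HUVEC, human umbilical vein endothelial cells | input = 3,000 HUVEC seeded per well | medium = EGM-2 growth medium on 0.1% gelatin-coated wells | dosing = one compound dose added by pin transfer | signal = immunofluorescence imaging | read-out basis = % PE-positive cells | control set = TNF-alpha, DMSO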
C2C12 statin: suppressors of statin myotoxicity in C2C12 myotubes, primary screen, cell-based, single point, plate reader. C2C12 myotubes + simvastatin, ATP luminescence, 48 h; scaled: DMSO 0, geranylgeraniol control 100. rescue of ATP level, % at 7.49 µM. actives 0.78% (n = 330,000). AID 602340, 2012;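 active means mean ATP rescue above about 67%, or every replicate alone reaching that limit, limit read from the data, passing the limit was not always enough; inconclusive means no clear call, values can overlap the other calls; inactive means mean under the limit and some replicate under it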;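 further: myotubes were challenged with 10 µM simvastatin during compound exposure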
DENV2 CPE rescue: inhibitors of DENV2 cytopathic effect, primary screen, cell-based, plate reader, single concentration | DENV2-infected cells, cytopathic effect rescue | CPE inhibition, % at 9.99 µM | actives 1.7% (n = 350,000); in the data active means CPE inhibition above about 20%, passing the limit was not always enough; inconclusive means no clear call, values can overlap the other calls; tested in BHK-21 cells
Hits are given with their value; n = inactive; u = inconclusive; x = no result shown. Compounds with a hit are over-represented: about 2.2% of the library has one in this group of screens.

SMILES	E-sel inducer	C2C12 statin	DENV2 CPE rescue
O=C(C[C@H]1CC[C@@H]2[C@H](COC[C@H](O)CN2CC2CCCCC2)O1)NCC1CC1	n	n	29
OC(COC(c1ccc(Cl)cc1)c1ccc(Cl)cc1)CN1CCN(c2ccccn2)CC1 (centres undefined)	x	x	45
Cc1noc(C)c1NC(=O)N(C)C[C@@H]1OCCCC[C@@H](C)Oc2ccc(NS(=O)(=O)c3ccc(Cl)cc3)cc2C(=O)N([C@H](C)CO)C[C@@H]1C	x	x	n
CN(C[C@H]1N[C@@H](CO)[C@H]1c1ccc(-c2cccc(F)c2)cc1)C(=O)CC1CC1	n	n	20
C[C@H](CO)N1C[C@H](C)[C@@H](CN(C)C(=O)C2CCC2)Oc2ncc(C#Cc3cccc(F)c3)cc2C1=O	n	u	n
O=C(NCc1ccccc1Cl)c1cnccn1	x	67	x
CC(C)NC(=O)N[C@H]1CC[C@@H](CCNC(=O)C2CC2)O[C@@H]1CO	n	n	n
CO[C@H]1CN(C)C(=O)c2cc(NS(=O)(=O)CC(F)(F)F)ccc2OC[C@@H](C)NC[C@H]1C	n	n	n
C[C@H](CO)N1C[C@H](C)[C@@H](CN(C)S(=O)(=O)c2cccs2)Oc2ccc(NS(C)(=O)=O)cc2C1=O	n	n	x
CCCNC(=O)C[C@@H]1CC[C@H]2[C@H](COc3ccc(NC(=O)COC)cc3C(=O)N2C)O1	n	n	n
COCCN=C1N[C@@H](c2ccccc2)C(C(=O)OC)=C(C)N1Cc1ccccc1	n	110.1	n
O=C(Cc1cccnc1)N1CC2(C1)[C@H](c1ccccc1)[C@@H](CO)N2C(=O)C1CCC1	n	x	n
COC(=O)[C@@]1(CCS(=O)(=O)c2ccccc2)N=C(c2ccc(OCCCO)cc2)O[C@H]1c1ccccc1CN=[N+]=[N-]	x	x	22
C[C@@H]1CN([C@@H](C)CO)C(=O)c2cc(NC(=O)CCN3CCOCC3)ccc2O[C@H]1CN(C)Cc1ccccc1	n	n	n
COc1ccc(NC(=O)N(C)C[C@@H]2OCCCC[C@@H](C)Oc3ccc(NC(=O)NC(C)C)cc3C(=O)N([C@@H](C)CO)C[C@H]2C)cc1	n	x	n
O=C(C[C@@H]1C=C[C@@H](NC(=O)NC2CCCCC2)[C@@H](CO)O1)NCc1ccc(F)cc1	n	n	n
C/C=C/c1cnc2c(c1)C(=O)N([C@@H](C)CO)C[C@H](C)[C@H](CN(C)C(=O)NCCC)O2	n	n	n
O=C(C[C@@H]1C=C[C@@H](NC(=O)c2cccc(F)c2)[C@H](CO)O1)Nc1nccs1	n	n	n
O=c1cc(N2CCOCC2)[nH]c(=O)n1C1CCCCC1	x	121.8	x
O=C(N[C@@H]1CC[C@@H](CC(=O)N2CCOCC2)O[C@H]1CO)c1ccccn1	n	n	n
CCC(=O)N1CCCCN2[C@@H](CO)[C@@H](c3ccc(C#Cc4ccccc4F)cc3)[C@@H]2C1	n	n	u
C[C@H]1CN([C@@H](C)CO)C(=O)c2cc(NC(=O)CCCCCC(=O)Nc3ccccc3N)ccc2O[C@@H]1CN(C)Cc1ccc2c(c1)OCO2	x	x	n
Cc1cc2c(=O)n(C)c(SCC(=O)Nc3ccc(F)cc3)nc2s1	n	n	37
O=C(C[C@H]1CC[C@H]2[C@@H](COC[C@H](O)CN2S(=O)(=O)c2ccc(Cl)cc2)O1)NCCN1CCCCC1	n	x	n
COc1ccccc1NC(=O)NC1(C(=O)N2CCOCC2)CCCCC1	x	n	n
SMILES	E-sel inducer	C2C12 statin	DENV2 CPE rescue
COc1ccc(NS(=O)(=O)c2cccc(Cl)c2)cc1S(=O)(=O)N1CCCCC1	x	x	n
O=C(N[C@H]1CC[C@@H](CCNC(=O)c2cnccn2)O[C@@H]1CO)c1ccc2c(c1)OCO2	n	n	n
CS(=O)(=O)N1CCc2cc(S(=O)(=O)Nc3ccc4c(c3)OCCO4)ccc21	x	n	n
COC(=O)[C@]1(Sc2ccc(OC)cc2)CC(=O)N[C@@H]1c1ccccc1	n	x	72.3
O=C(C[C@H]1CC[C@@H]2[C@H](COC[C@H](O)CN2C(=O)c2ccccn2)O1)N1CCN(c2ccccc2)CC1	n	n	38.9
CCCN1C[C@H](C)[C@@H](OC)CN(C)C(=O)c2cc(NC(=O)c3cnccn3)ccc2OC[C@H]1C	n	n	n
Cc1cc(OCc2cc(C(=O)N(C)Cc3ccccn3)no2)cc(C)c1Cl	x	n	n
O=C(C[C@@H]1CC[C@H](NC(=O)c2ccccc2)[C@@H](CO)O1)NCCc1ccncc1	n	n	n
CCOC(=O)c1cc(NC(=O)Nc2ccccc2Cl)c(C)nc1C	x	x	n
COc1ccc2c3c([nH]c2c1)[C@@H](CO)N(C(=O)c1ccccc1)CC31CCN(C(=O)NC(C)C)CC1	n	x	n
COc1ccc(C#Cc2cnc3c(c2)C(=O)N([C@H](C)CO)C[C@H](C)[C@H](CN(C)CC2CCCC2)O3)cc1	n	n	40
COc1ccc(S(=O)(=O)Nc2ccc3c(c2)C(=O)N([C@@H](C)CO)C[C@H](C)[C@@H](CN(C)Cc2ccc(C(=O)O)cc2)OCCCC[C@H](C)O3)cc1	n	x	54
CO[C@@H]1CN(C)C(=O)c2ccc(NC(=O)Nc3ccccc3F)cc2OC[C@H](C)NC[C@@H]1C	n	n	n
CO[C@H]1CN(C)C(=O)c2cc(NC(=O)Nc3cccc(Cl)c3)ccc2OC[C@H](C)N(C(=O)Nc2c(C)noc2C)C[C@H]1C	n	n	x
Cc1cccc(Nc2cc(=O)[nH]c(=O)[nH]2)c1	x	x	n
CS(=O)(=O)N1CCc2cc(C(=O)NC3CC3)ccc21	27	x	n
COc1ccc(C#Cc2cnc3c(c2)C(=O)N([C@@H](C)CO)C[C@@H](C)[C@@H](CN(C)CC2CCCC2)O3)cc1	n	n	n
O=C(Nc1ccc(C(=O)O)cc1)Nc1ccc([N+](=O)[O-])cc1	n	n	n
C[C@@H]1CN([C@@H](C)CO)C(=O)c2cc(C#CC3CCCCC3)cnc2O[C@@H]1CN(C)Cc1ccncc1	n	n	n
C[C@H]1CN([C@@H](C)CO)C(=O)Cc2cc(N(C)C)ccc2O[C@H]1CN(C)Cc1ccc(C(F)(F)F)cc1	n	n	u
CN(C)C(=O)[C@@H]1[C@@H](CO)[C@@H]2Cn3c(ccc(C4=CCCC4)c3=O)[C@H]1N2S(=O)(=O)c1cn(C)cn1	n	n	22
CC(C)NC(=O)N(C)C[C@@H]1Oc2c(NC(=O)NC3CCCCC3)cccc2C(=O)N([C@@H](C)CO)C[C@@H]1C	n	n	u
O=C(Nc1cccc(F)c1)N1C[C@H]2[C@@H](c3ccccc31)[C@H](CO)N2C(=O)c1ccccn1	n	n	n
Cc1cccc(NC(=O)c2nc[nH]c2C(=O)NCCN(CCNC(=O)c2[nH]cnc2C(=O)Nc2cccc(C)c2)CCNC(=O)c2[nH]cnc2C(=O)Nc2cccc(C)c2)c1	n	n	n
COc1cc(Cl)c(C)cc1NC(=O)COC(=O)c1cnc(C)cn1	x	95	x
CO[C@H]1CN(C)C(=O)c2cc(NC(=O)CC(F)(F)F)ccc2OC[C@H](C)N(C(=O)C2CCOCC2)C[C@H]1C	n	x	n
C[C@]12CCC(=O)C[C@@H]1CC[C@@H]1[C@@H]2CC[C@]2(C)C=CC[C@@H]12	n	n	n
